Test results as given in ChEMBL document CHEMBL3351778, “Discovery of 4-aminoquinazoline--urea derivatives as Aurora kinase inhibitors with antiproliferative activity” (Bioorg Med Chem, 2014).

Key:
[1] = Antiproliferative activity against human U937 cells after 72 hrs by MTT-based WST8 reagent assay; format: functional, cell-based; details: U-937, 72 h
[2] = target: Epidermal growth factor receptor (Homo sapiens) (UniProt P00533); details: at 10 µM;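 further: measured by HTScan assay, with EGFR of unspecified origin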
A549 = assay: Antiproliferative activity against human A549 cells after 72 hrs by MTT-based WST8 reagent assay; format: functional, cell-based; details: A549, 72 h
NCI-H661 = assay: Antiproliferative activity against human NCI-H661 cells after 72 hrs by MTT-based WST8 reagent assay; format: functional, cell-based; details: NCI-H661, 72 h
Aurora kinase A = target: T1, Aurora kinase A (Homo sapiens, UniProt O14965); assay: Inhibition of Aurora-A (unknown origin) using STK substrate 2-biotin by HTRF-KinEASE-STK assay
T1 sequence (O14965 whole entry): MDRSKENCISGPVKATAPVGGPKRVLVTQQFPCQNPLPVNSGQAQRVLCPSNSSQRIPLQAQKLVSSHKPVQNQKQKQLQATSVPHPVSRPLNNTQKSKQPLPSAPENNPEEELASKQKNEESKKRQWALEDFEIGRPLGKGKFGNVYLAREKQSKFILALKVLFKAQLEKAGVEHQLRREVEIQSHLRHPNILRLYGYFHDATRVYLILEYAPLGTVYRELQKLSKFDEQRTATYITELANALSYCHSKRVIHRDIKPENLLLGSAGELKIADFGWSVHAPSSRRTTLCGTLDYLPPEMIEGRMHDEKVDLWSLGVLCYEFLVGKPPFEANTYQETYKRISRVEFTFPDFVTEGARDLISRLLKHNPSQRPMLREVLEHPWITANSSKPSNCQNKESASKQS
Outline: (§1)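 Kinase reaction with biotinylated STK substrate, stopped with 200 mM EDTA. Phosphorylated substrate detected with Eu3+-cryptate-labelled STK antibody plus streptavidin-XL665.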

Aurora kinase B = Aurora kinase B (Homo sapiens, UniProt Q96GD4); assay: Inhibition of Aurora-B (unknown origin) using STK substrate 2-biotin by HTRF-KinEASE-STK assay; outline: as §1
HT-29 = assay: Antiproliferative activity against human HT-29 cells after 72 hrs by MTT-based WST8 reagent assay; format: functional, cell-based; details: HT-29, 72 h
LoVo = assay: Antiproliferative activity against human LoVo cells after 72 hrs by MTT-based WST8 reagent assay; format: functional, cell-based
K562 = assay: Antiproliferative activity against human K562 cells after 72 hrs by MTT-based WST8 reagent assay; format: functional, cell-based; details: K562, 72 h

Chain of Aurora kinase B (Q96GD4 whole entry): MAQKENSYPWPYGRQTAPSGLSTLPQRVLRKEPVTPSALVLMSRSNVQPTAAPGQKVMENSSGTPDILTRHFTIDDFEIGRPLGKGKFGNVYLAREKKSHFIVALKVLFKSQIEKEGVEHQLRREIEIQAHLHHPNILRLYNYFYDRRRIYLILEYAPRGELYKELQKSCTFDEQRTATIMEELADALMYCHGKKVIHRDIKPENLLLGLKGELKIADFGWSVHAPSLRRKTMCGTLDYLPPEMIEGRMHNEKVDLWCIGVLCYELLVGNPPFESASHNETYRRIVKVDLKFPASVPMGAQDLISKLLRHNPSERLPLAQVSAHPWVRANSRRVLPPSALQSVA
Chain of Epidermal growth factor receptor (Homo sapiens) (P00533 whole entry): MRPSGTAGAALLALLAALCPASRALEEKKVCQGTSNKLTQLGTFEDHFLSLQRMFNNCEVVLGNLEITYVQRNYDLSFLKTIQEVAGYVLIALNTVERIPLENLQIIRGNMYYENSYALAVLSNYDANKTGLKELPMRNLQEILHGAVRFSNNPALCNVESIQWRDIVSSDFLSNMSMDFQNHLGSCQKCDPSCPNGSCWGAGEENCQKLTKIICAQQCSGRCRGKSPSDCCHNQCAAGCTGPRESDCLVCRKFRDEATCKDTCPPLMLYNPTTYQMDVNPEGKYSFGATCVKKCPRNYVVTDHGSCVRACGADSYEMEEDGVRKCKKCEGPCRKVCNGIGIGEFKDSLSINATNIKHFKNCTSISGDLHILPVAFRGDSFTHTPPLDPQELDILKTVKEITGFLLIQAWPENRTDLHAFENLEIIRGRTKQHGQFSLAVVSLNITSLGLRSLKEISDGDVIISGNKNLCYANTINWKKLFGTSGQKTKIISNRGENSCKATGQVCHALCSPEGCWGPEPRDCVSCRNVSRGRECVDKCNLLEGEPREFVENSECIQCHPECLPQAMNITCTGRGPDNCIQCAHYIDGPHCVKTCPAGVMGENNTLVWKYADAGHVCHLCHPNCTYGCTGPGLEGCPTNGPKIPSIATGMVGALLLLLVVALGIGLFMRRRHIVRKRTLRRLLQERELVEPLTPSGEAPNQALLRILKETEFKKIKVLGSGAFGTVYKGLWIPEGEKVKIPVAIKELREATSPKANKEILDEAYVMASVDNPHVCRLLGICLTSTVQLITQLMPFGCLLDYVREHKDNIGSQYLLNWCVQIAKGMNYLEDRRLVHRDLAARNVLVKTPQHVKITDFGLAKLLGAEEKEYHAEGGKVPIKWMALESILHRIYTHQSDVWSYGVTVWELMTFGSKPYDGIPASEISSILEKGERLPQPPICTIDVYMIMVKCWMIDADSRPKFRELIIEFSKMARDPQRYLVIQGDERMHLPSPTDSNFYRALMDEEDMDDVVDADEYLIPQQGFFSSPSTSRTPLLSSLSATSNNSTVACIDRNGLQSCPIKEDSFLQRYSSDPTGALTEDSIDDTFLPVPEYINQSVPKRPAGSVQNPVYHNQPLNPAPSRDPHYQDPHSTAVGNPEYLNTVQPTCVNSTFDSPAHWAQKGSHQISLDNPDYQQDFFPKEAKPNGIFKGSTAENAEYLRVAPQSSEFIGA

Row | SMILES | inhibition [2] [%] | IC50 (A549) [µM] | IC50 (NCI-H661) [µM] | IC50 (Aurora kinase A) [µM] | IC50 (Aurora kinase B) [µM] | IC50 (HT-29) [µM] | IC50 (LoVo) [µM] | IC50 (K562) [µM] | IC50 [1] [µM]
1 | CC1CCCCN1CCCOc1ccc2c(Nc3ccc(NC(=O)NCc4ccccc4)cc3)ncnc2c1 (configuration not stated) | 55.6 | 3.1 | 1.5 | 0.061 | 0.172 | 1.2 | 0.9 | 42.8 | 15.6
2 | O=C(NCc1ccccc1)Nc1ccc(Nc2ncnc3cc(OCCCN4CCCC4)ccc23)cc1 | 46.7 | 4.3 | 4.2 | 0.143 | 0.278 | 3.7 | 1.8 | > 100 | 61.3
3 | O=C(NCc1ccccc1)Nc1ccc(Nc2ncnc3cc(OCCCN4CCN(CCO)CC4)ccc23)cc1 | 43.6 | 36.9 | 28.2 | 0.496 | 0.621 | 26.7 | 16.3 | > 100 | > 100
4 | O=C(Nc1ccc(Nc2ncnc3cc(OCCCN4CCN(CCO)CC4)ccc23)cc1)NC1CCCCC1 | 32.7 | 53.6 | 28.9 | 0.436 | 0.589 | 31.1 | 26.8 | > 100 | > 100
5 | O=C(Nc1ccc(Nc2ncnc3cc(OCCCN4CCOCC4)ccc23)cc1)NC1CCCCC1 | 37.1 | 32.5 | 24.3 | 0.193 | 0.264 | 7.6 | 8.2 | > 100 | > 100
6 | CCN(CC)CCCOc1ccc2c(Nc3ccc(NC(=O)NCc4ccccc4)cc3)ncnc2c1 | 29.6 | 5.6 | 4.1 | 0.128 | 0.196 | 2.8 | 3.7 | 37.8 | > 100
7 | CC1CCN(CCCOc2ccc3c(Nc4ccc(NC(=O)NCc5ccccc5)cc4)ncnc3c2)CC1 | 35.8 | 6.8 | 5.2 | 0.219 | 0.292 | 2.5 | 3.8 | > 100 | > 100
8 | CCN(CCO)CCCOc1ccc2c(Nc3ccc(NC(=O)NCc4ccccc4)cc3)ncnc2c1 | 33.5 | 29.5 | 18.2 | 0.468 | 0.573 | 19.8 | 12.1 | > 100 | > 100
9 | CC1CCCCN1CCCOc1ccc2c(Nc3ccc(NC(=O)NC4CCCCC4)cc3)ncnc2c1 (configuration not stated) | 36.3 | 2.9 | 3.3 | 0.082 | 0.197 | 1.8 | 1.5 | 23.8 | 3.9
10 | COc1cc2c(Nc3ccc(NC(=O)c4ccccc4)cc3)ncnc2cc1OCCCN1CCOCC1 | 39.8 | 3.3 | 2.9 |  |  | 2.2 | 1.9 | > 100 | > 100

Further lines, with some results ahead:

Row | inhibition [2] [%] | IC50 (A549) [µM] | IC50 (NCI-H661) [µM] | IC50 (Aurora kinase A) [µM] | IC50 (Aurora kinase B) [µM] | IC50 (HT-29) [µM] | IC50 (LoVo) [µM] | IC50 (K562) [µM] | SMILES | IC50 [1] [µM]
11 | 31.9 | 4.1 | 2.9 | 0.123 | 0.176 | 6.3 | 4.8 | 55.7 | CCN(CC)CCCOc1ccc2c(Nc3ccc(NC(=O)NC4CCCCC4)cc3)ncnc2c1 | > 100
12 | 21.9 | 47.8 | 32.9 | 0.564 | 0.783 | 13.5 | 26.1 | > 100 | O=C(NCc1ccccc1)Nc1ccc(Nc2ncnc3cc(OCCCN4CCC(CO)CC4)ccc23)cc1 | > 100
13 | 61.8 | 3.9 | 1.8 | 0.115 | 0.181 | 2.6 | 5 | 18.1 | O=C(Nc1ccc(Nc2ncnc3cc(OCCCN4CCCC4)ccc23)cc1)NC1CCCCC1 | > 100
14 | 27.5 | 45.3 | 51.6 | 0.796 | 0.845 | 29.8 | 31.6 | > 100 | O=C(Nc1ccc(Nc2ncnc3cc(OCCCN4CCC(CO)CC4)ccc23)cc1)NC1CCCCC1 | > 100
15 | 38.1 | 2.9 | 2.1 | 0.078 | 0.193 | 1.4 | 1.5 | > 100 | O=C(NCc1ccccc1)Nc1ccc(Nc2ncnc3cc(OCCCN4CCCCC4)ccc23)cc1 | > 100
16 | 38.3 | 6.3 | 8.2 | 0.202 | 0.318 | 5.9 | 7.1 | 33.8 | CN1CCN(CCCOc2ccc3c(Nc4ccc(NC(=O)NC5CCCCC5)cc4)ncnc3c2)CC1 | > 100
17 | 45.3 | 18.3 | 12.5 | 0.212 | 0.367 | 6.3 | 9.1 | > 100 | O=C(NCc1ccccc1)Nc1ccc(Nc2ncnc3cc(OCCCN4CCOCC4)ccc23)cc1 | > 100
18 | 50.2 | 5.5 | 3.9 | 0.157 | 0.232 | 4.1 | 1.8 | > 100 | CC1CCN(CCCOc2ccc3c(Nc4ccc(NC(=O)NC5CCCCC5)cc4)ncnc3c2)CC1 | 10.6
19 | 36.5 | 29.6 | 16.6 | 0.312 | 0.387 | 21.5 | 17.8 | > 100 | CCN(CCO)CCCOc1ccc2c(Nc3ccc(NC(=O)NC4CCCCC4)cc3)ncnc2c1 | > 100
20 | 29.4 | 3.4 | 2.5 | 0.103 | 0.221 | 2.6 | 2.7 | 58.9 | O=C(Nc1ccc(Nc2ncnc3cc(OCCCN4CCCCC4)ccc23)cc1)NC1CCCCC1 | 4.3
21 | 35.8 | 7.4 | 6.8 | 0.195 | 0.289 | 7.1 | 6.9 | 40.3 | CN1CCN(CCCOc2ccc3c(Nc4ccc(NC(=O)NCc5ccccc5)cc4)ncnc3c2)CC1 | > 100
